Experimental data from ChEMBL document CHEMBL2086239, “Synthesis and biological evaluation of combretastatin-amidobenzothiazole conjugates as potential anticancer agents” (Eur J Med Chem, 2012).
One block for each compound: values may come before it. Calls of active or inactive are those of the source. The rule behind the calls is not given here.

Columns and labels:
Type in all cases: functional
[1] = test system: SNB-75; test: Growth inhibition of human SNB75 cells after 48 hrs by SRB assay; conditions: SNB-75, 48 h
Procedure, shortened: (§1)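 NCI 60-cell-line panel, five-dose testing after preliminary screen; sulforhodamine B protein assay in DMEM with 10% FBS, 37 °C, 5% CO2, 100% humidity. Cells seeded and incubated 24 h before compound addition, then exposed 48 h. Absorbance read at 560 nm; growth percentage relative to control wells; GI50 taken as concentration giving 50% growth inhibition.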

[2] = test system: UACC-257; test: Growth inhibition of human UACC257 cells after 48 hrs by SRB assay; procedure, shortened: as §1
[3] = test system: EKVX; test: Growth inhibition of human EKVX cells after 48 hrs by SRB assay
Procedure, shortened: (§2)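 NCI 60-cell-line screen: after preliminary screening, tested at five dose concentrations on 59 human tumour lines covering leukemia, lung, colon, CNS, melanoma, ovarian, renal, prostate and breast.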

[4] = test system: KM12; test: Growth inhibition of human KM12 cells after 48 hrs by SRB assay; conditions: KM12, 48 h; procedure, shortened: as §2
[5] = test system: MCF7; test: Cell cycle arrest in human MCF7 cells assessed as accumulation at G1 phase at 4 uM after 24 hrs by FACS analysis (reference value: 58.33%)
[6] = test system: NCI-H322M; test: Growth inhibition of human NCI-H322M cells after 48 hrs by SRB assay; procedure, shortened: as §2
[7] = test system: Malme-3M; test: Growth inhibition of human MALME-3M cells after 48 hrs by SRB assay; procedure, shortened: as §2
[8] = test system: MCF7; test: Cell cycle arrest in human MCF7 cells assessed as accumulation at G2/M phase at 4 uM after 24 hrs by FACS analysis (reference value: 34.88%)
[9] = test system: OVCAR-3; test: Growth inhibition of human OVCAR3 cells after 48 hrs by SRB assay; conditions: OVCAR-3, 48 h; procedure, shortened: as §2
[10] = test system: HCT-116; test: Growth inhibition of human HCT116 cells after 48 hrs by SRB assay; conditions: HCT-116, 48 h; procedure, shortened: as §2
[11] = test system: COLO 205; test: Cytotoxicity against human COLO205 cells after 48 hrs assessed as inhibition of cell growth at 10 uM after 48 hrs by SRB assay relative to control; conditions: COLO 205, 48 h, read-out: GI
Procedure, shortened: (§3)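 SRB protein assay in DMEM with 10% FBS at 37 °C, 5% CO2, 100% relative humidity. Cells seeded in 96-well plates, incubated 24 h, then exposed to drug at 10 µM for 48 h and processed per standard protocol. Absorbance read at 560 nm; growth percentage calculated for test wells relative to control wells.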

[12] = test system: SK-MEL-5; test: Growth inhibition of human SK-MEL-5 cells after 48 hrs by SRB assay; conditions: SK-MEL-5, 48 h; procedure, shortened: as §1
[13] = test system: SW-620; test: Growth inhibition of human SW620 cells after 48 hrs by SRB assay; conditions: SW-620, 48 h; procedure, shortened: as §1
[14] = test system: NCI-H460; test: Growth inhibition of human NCI-H460 cells after 48 hrs by SRB assay; conditions: NCI-H460, 48 h; procedure, shortened: as §2
[15] = test system: OVCAR-4; test: Growth inhibition of human OVCAR4 cells after 48 hrs by SRB assay; conditions: OVCAR-4, 48 h; procedure, shortened: as §2
[16] = test system: IMR-32; test: Cytotoxicity against human IMR32 cells after 48 hrs assessed as inhibition of cell growth at 10 uM after 48 hrs by SRB assay relative to control; conditions: IMR-32, 48 h, read-out: GI; procedure, shortened: as §3
[17] = test system: MOLT-4; test: Growth inhibition of human MOLT4 cells after 48 hrs by SRB assay; conditions: MOLT-4, 48 h; procedure, shortened: as §2
[18] = test system: MDA-MB-231; test: Growth inhibition of human MDA-MB-231 cells after 48 hrs by SRB assay; conditions: MDA-MB-231, 48 h; procedure, shortened: as §2
[19] = test system: SK-MEL-2; test: Growth inhibition of human SK-MEL-2 cells after 48 hrs by SRB assay; conditions: SK-MEL-2, 48 h; procedure, shortened: as §1
[20] = test system: CCRF-CEM; test: Growth inhibition of human CCRF-CEM cells after 48 hrs by SRB assay; procedure, shortened: as §2
[21] = test system: NCI/ADR-RES; test: Growth inhibition of human NCI/ADR-RES cells after 48 hrs by SRB assay; procedure, shortened: as §2
[22] = test system: MCF7; test: Cell cycle arrest in human MCF7 cells assessed as accumulation at S phase at 4 uM after 24 hrs by FACS analysis (reference value: 6.79%)
[23] = test system: T47D; test: Growth inhibition of human T47D cells after 48 hrs by SRB assay; procedure, shortened: as §1
[24] = test system: ACHN; test: Growth inhibition of human ACHN cells after 48 hrs by SRB assay; procedure, shortened: as §2
[25] = test system: NCI-H23; test: Growth inhibition of human NCI-H23 cells after 48 hrs by SRB assay; conditions: NCI-H23, 48 h; procedure, shortened: as §2
[26] = test system: NCI-H522; test: Growth inhibition of human NCI-H522 cells after 48 hrs by SRB assay; conditions: NCI-H522, 48 h; procedure, shortened: as §2
[27] = test system: NCI-H226; test: Growth inhibition of human NCI-H226 cells after 48 hrs by SRB assay; conditions: NCI-H226, 48 h; procedure, shortened: as §2
[28] = test system: CAKI-1; test: Growth inhibition of human Caki1 cells after 48 hrs by SRB assay; conditions: CAKI-1, 48 h; procedure, shortened: as §2
[29] = test system: MDA-MB-435; test: Growth inhibition of human MDA-MB-435 cells after 48 hrs by SRB assay; conditions: MDA-MB-435, 48 h; procedure, shortened: as §2
[30] = test system: COLO 205; test: Growth inhibition of human COLO205 cells after 48 hrs by SRB assay; conditions: COLO 205, 48 h; procedure, shortened: as §2
[31] = test system: UO-31; test: Growth inhibition of human UO31 cells after 48 hrs by SRB assay; conditions: UO-31, 48 h; procedure, shortened: as §1
[32] = test system: SN12C; test: Growth inhibition of human SN12C cells after 48 hrs by SRB assay; procedure, shortened: as §1
[33] = test system: BT-549; test: Growth inhibition of human BT549 cells after 48 hrs by SRB assay; conditions: BT-549, 48 h; procedure, shortened: as §2
[34] = test system: UACC-62; test: Growth inhibition of human UACC62 cells after 48 hrs by SRB assay; conditions: UACC-62, 48 h; procedure, shortened: as §1
[35] = test system: RXF 393; test: Growth inhibition of human RXF393 cells after 48 hrs by SRB assay; conditions: RXF 393, 48 h; procedure, shortened: as §2
[36] = test system: HOP-62; test: Growth inhibition of human HOP62 cells after 48 hrs by SRB assay; conditions: HOP-62, 48 h; procedure, shortened: as §2
[37] = test system: HCT-15; test: Growth inhibition of human HCT15 cells after 48 hrs by SRB assay; conditions: HCT-15, 48 h; procedure, shortened: as §2
[38] = test system: IGROV-1; test: Growth inhibition of human IGROV1 cells after 48 hrs by SRB assay; conditions: IGROV-1, 48 h; procedure, shortened: as §2
[39] = test system: MCF7; test: Cytotoxicity against human MCF7 cells after 48 hrs assessed as inhibition of cell growth at 10 uM after 48 hrs by SRB assay relative to control; conditions: MCF7, 48 h, read-out: GI; procedure, shortened: as §3
[40] = test system: SR; test: Growth inhibition of human SR cells after 48 hrs by SRB assay; procedure, shortened: as §1
[41] = test system: Hs-578T; test: Growth inhibition of human Hs578T cells after 48 hrs by SRB assay; procedure, shortened: as §2
[42] = test system: THP-1; test: Cytotoxicity against human THP1 cells after 48 hrs assessed as inhibition of cell growth at 10 uM after 48 hrs by SRB assay relative to control; conditions: for inhibition of growth at 10 µM: THP-1, 48 h, read-out: GI; procedure, shortened: as §3

SMILES: COc1ccc2nc(NC(=O)COc3cc(/C=C\c4cc(OC)c(OC)c(OC)c4)ccc3OC)sc2c1
GI50 [1]: 1.91 µM
GI50 ([2]; UACC-257, 48 h): 63 µM
GI50 [3]: 5.11 µM
GI50 [4]: 3.12 µM
Activity [5]: 62.81%
GI50 [6]: inactive
GI50 [7]: inactive
Activity [8]: 30.07%
GI50 [9]: 2.17 µM
GI50 [10]: 3.7 µM
inhibition of growth at 10 µM [11]: 56%
GI50 [12]: 2.68 µM
GI50 [13]: 5.1 µM
GI50 [14]: 3.73 µM
GI50 [15]: 5.31 µM
inhibition of growth at 10 µM [16]: 73%
GI50 [17]: 3.87 µM
GI50 [18]: 5.4 µM
GI50 [19]: 4.07 µM
GI50 [20]: 3.87 µM
GI50 [21]: 2.3 µM
Activity [22]: 7.12%
GI50 [23]: 4.03 µM
GI50 [24]: 7.77 µM
GI50 [25]: 3.91 µM
GI50 [26]: 3.09 µM
GI50 [27]: 4.51 µM
GI50 [28]: 3.2 µM
GI50 [29]: 1.16 µM
GI50 [30]: 3.89 µM
GI50 [31]: 4.31 µM
GI50 [32]: 5.75 µM
GI50 [33]: 21.2 µM
GI50 [34]: 5.93 µM
GI50 [35]: 2.5 µM
GI50 [36]: 23 µM
GI50 [37]: 2.89 µM
GI50 [38]: 7 µM
inhibition of growth at 10 µM [39]: 53%
GI50 [40]: 3.69 µM
GI50 [41]: 4.15 µM
inhibition of growth at 10 µM [42]: 72%

SMILES: COc1ccc(/C=C\c2cc(OC)c(OC)c(OC)c2)cc1OCC(=O)Nc1nc2ccc(OC(F)(F)F)cc2s1
GI50 [1]: 1.56 µM
GI50 [2]: inactive
GI50 [3]: 7.89 µM
GI50 [4]: 4.48 µM
Activity [5]: 59.04%
GI50 [6]: inactive
Activity [8]: 33.45%
GI50 [9]: 3.37 µM
GI50 [10]: 3.92 µM
inhibition of growth at 10 µM [11]: 41%
GI50 [12]: 3.26 µM
GI50 [13]: 5.65 µM
GI50 [14]: 4.11 µM
GI50 [15]: 5.34 µM
inhibition of growth at 10 µM [16]: 44%
GI50 [17]: 4.21 µM
GI50 [18]: 5.16 µM
GI50 [19]: 3.29 µM
GI50 [20]: 4.12 µM
GI50 [21]: 2.7 µM
Activity [22]: 7.51%
GI50 [23]: 3.95 µM
GI50 [24]: 8.31 µM
GI50 [25]: 4.39 µM
GI50 [26]: 3.16 µM
GI50 [27]: 4.3 µM
GI50 [28]: 4.6 µM
GI50 [29]: 1.93 µM
GI50 [30]: 43.3 µM
GI50 [31]: 4.37 µM
GI50 [32]: 6.42 µM
GI50 [33]: 10.5 µM
GI50 [34]: 5.11 µM
GI50 [35]: 2.65 µM
GI50 [36]: 7.09 µM
GI50 [37]: 3.23 µM
GI50 [38]: 5.64 µM
inhibition of growth at 10 µM [39]: 59%
GI50 [40]: 3.55 µM
GI50 [41]: 4.33 µM
inhibition of growth at 10 µM [42]: 66%

GI50 [9]: 0.043 µM
GI50 [10]: 0.046 µM
GI50 [12]: 0.036 µM
GI50 [14]: 0.052 µM
GI50 [15]: 0.37 µM
GI50 [17]: 0.34 µM
GI50 [18]: 0.19 µM
GI50 [19]: 0.18 µM
GI50 [20]: 0.078 µM
GI50 [23]: 1 µM
GI50 [24]: 0.093 µM
GI50 [25]: 0.11 µM
GI50 [26]: 0.079 µM
GI50 [27]: 0.27 µM
GI50 [29]: 0.019 µM
GI50 [30]: 2.83 µM
GI50 [33]: 0.41 µM
GI50 [37]: 0.048 µM
SMILES: COc1ccc(/C=C\c2cc(OC)c(OC)c(OC)c2)cc1OCC(=O)Nc1nc2ccccc2s1
GI50 [1]: 0.046 µM
GI50 ([2]; UACC-257, 48 h): 11 µM
GI50 [3]: 0.038 µM
GI50 [4]: 0.058 µM
Activity [5]: 25.94%
GI50 [7]: 1.99 µM
Activity [8]: 46%
inhibition of growth at 10 µM [11]: 60%
inhibition of growth at 10 µM [16]: 91%
GI50 [21]: 0.033 µM
Activity [22]: 27.48%
GI50 [28]: 0.41 µM
GI50 [31]: 0.58 µM
GI50 [32]: 0.37 µM
GI50 [34]: 0.063 µM
GI50 [35]: 0.05 µM
GI50 [38]: 0.21 µM
inhibition of growth at 10 µM [39]: 72%
GI50 [40]: 0.037 µM
growth inhibition (GI) [42]: inactive
